Measured values from ChEMBL document CHEMBL1124794, “Synthesis, chemistry, and antineoplastic activity of alpha-halopyridinium salts: potential pyridone prodrugs of acylated vinylogous carbinolamine tumor inhibitors” (J Med Chem, 1990).
One block for each compound: values may come before it.

Experiments:
[1] = Hydrolysis were done at 25 degree C in 0.05 M phosphate buffer (pH 7.4); type: ADME
How it was run: (§1)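 Model pyridinium salts were hydrolysed to pyridones at 25 °C in 0.05 M phosphate buffer, pH 7.4. Decay of the pyridinium UV absorption maximum was monitored over time, giving pseudo-first-order k_obs and half-life.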

[2] = Half life of the compound; type: ADME
[3] = test system: P388; test: In vivo activity against P388 Lymphocytic Leukemia in CD2F1 mice at the dose of 50 mg/kg, activity expressed as TDS; 0/4; type: functional, Mus musculus
How it was run: (§2)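 CD2F1 mice were inoculated with ascitic fluid holding ca. 10^6 P388 cells. Drug was given daily from 24 h after inoculation, from solutions or suspensions made fresh each day, some as a saline suspension. TDS is survivors/initial animals on day 5. BWD is body weight on day 5 minus day 1. %T/C compares median survival of treated and control mice.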

[4] = test system: P388; test: In vivo activity against P388 Lymphocytic Leukemia in CD2F1 mice at the dose of 6.2 mg/kg, activity expressed as % T/C; type: functional, Mus musculus; how it was run: as §2
[5] = test system: P388; test: In vivo activity against P388 Lymphocytic Leukemia in CD2F1 mice at the dose of 25 mg/kg, activity expressed as TDS; 4/4; type: functional, Mus musculus; how it was run: as §2
[6] = test system: P388; test: In vivo activity against P388 Lymphocytic Leukemia in CD2F1 mice at the dose of 6.2 mg/kg, activity expressed as TDS; 4/4; type: functional, Mus musculus; how it was run: as §2
[7] = test system: P388; test: In vivo activity against P388 Lymphocytic Leukemia in CD2F1 mice at the dose of 25 mg/kg, activity expressed as % T/C; type: functional, Mus musculus; how it was run: as §2
[8] = test system: P388; test: In vivo activity against P388 Lymphocytic Leukemia in CD2F1 mice at the dose of 12.5 mg/kg, activity expressed as body weight difference; type: functional, Mus musculus; how it was run: as §2
[9] = test system: P388; test: In vivo activity against P388 Lymphocytic Leukemia in CD2F1 mice at the dose of 12.5 mg/kg, activity expressed as % T/C; type: functional, Mus musculus; how it was run: as §2
[10] = test system: P388; test: In vivo activity against P388 Lymphocytic Leukemia in CD2F1 mice at the dose of 25 mg/kg, activity expressed as body weight difference; type: functional, Mus musculus; how it was run: as §2
[11] = test system: P388; test: In vivo activity against P388 Lymphocytic Leukemia in CD2F1 mice at the dose of 12.5 mg/kg, activity expressed as TDS; 4/4; type: functional, Mus musculus; how it was run: as §2
[12] = test system: P388; test: In vivo activity against P388 Lymphocytic Leukemia in CD2F1 mice at the dose of 6.2 mg/kg, activity expressed as body weight difference; type: functional, Mus musculus; how it was run: as §2
[13] = test system: L1210; test: In vivo activity against murine L1210 tumor system at the dose of 25 mg/kg, activity expressed as TDS; 6/6; type: functional, Mus musculus
How it was run: (§3)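 L1210 lymphocytic leukemia: ascitic fluid with ca. 10^6 cells injected ip into CD2F1 mice. Dosing started 24 h after inoculation and was repeated daily for five doses in total, from solutions or suspensions made fresh each day. Toxicity day survivors were scored on day 5. Body weight difference is day 5 minus day 1. %T/C is based on median survival time versus controls.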

[14] = In vivo activity against murine M5076 tumor system at the dose of 90 mg/kg, activity expressed as KE; type: functional, Mus musculus
[15] = test system: P388; test: In vivo activity against P388 Lymphocytic Leukemia in CD2F1 mice at the dose of 50 mg/kg, activity expressed as TDS; 6/6; type: functional, Mus musculus; how it was run: as §2
[16] = test system: L1210; test: In vivo activity against murine L1210 tumor system at the dose of 25 mg/kg, activity expressed as %T/C.; type: functional, Mus musculus; how it was run: as §3
[17] = test system: MX1; test: In vivo activity against murine MX-1 tumor system at the dose of 180 mg/kg, activity expressed as TDS; 0/6; type: functional, Mus musculus
[18] = test system: P388; test: In vivo activity against P388 Lymphocytic Leukemia in CD2F1 mice at the dose of 200 mg/kg, activity expressed as TDS; 6/6; type: functional, Mus musculus; how it was run: as §2
[19] = test system: P388; test: In vivo activity against P388 Lymphocytic Leukemia in CD2F1 mice at the dose of 25 mg/kg, activity expressed as TDS; 6/6; type: functional, Mus musculus; how it was run: as §2
[20] = test system: L1210; test: In vivo body weight difference was determined in murine L1210 tumor system at the dose of 25 mg/kg; type: functional, Mus musculus
[21] = test system: P388; test: In vivo body weight difference was determined against P388 Lymphocytic Leukemia in CD2F1 mice at the dose of 25 mg/kg; type: functional, Mus musculus
[22] = test system: P388; test: In vivo activity against P388 Lymphocytic Leukemia in CD2F1 mice at the dose of 400 mg/kg, activity expressed as TDS; 0/6; type: functional, Mus musculus; how it was run: as §2
[23] = test system: P388; test: In vivo activity against P388 Lymphocytic Leukemia in CD2F1 mice at the dose of 100 mg/kg, activity expressed as % T/C; type: functional, Mus musculus; how it was run: as §2
[24] = In vivo body weight difference was determined in murine M5076 tumor system at the dose of 90 mg/kg; type: functional, Mus musculus
[25] = In vivo activity against murine M5076 tumor system at the dose of 90 mg/kg, activity expressed as TDS; 10/10; type: functional, Mus musculus
[26] = test system: MX1; test: In vivo activity against murine MX-1 tumor system at the dose of 90 mg/kg, activity expressed as TDS; 6/6; type: functional, Mus musculus
[27] = In vivo body weight difference was determined in murine M5076 tumor system at the dose of 180 mg/kg; type: functional, Mus musculus
[28] = test system: L1210; test: In vivo activity against murine L1210 tumor system at the dose of 50 mg/kg, activity expressed as KE; type: functional, Mus musculus; how it was run: as §3
[29] = In vivo activity against murine M5076 tumor system at the dose of 45 mg/kg, activity expressed as TDS; 10/10; type: functional, Mus musculus
[30] = test system: L1210; test: In vivo activity against murine L1210 tumor system at the dose of 50 mg/kg, activity expressed as TDS; 6/6; type: functional, Mus musculus; how it was run: as §3
[31] = In vivo activity against murine M5076 tumor system at the dose of 90 mg/kg, activity expressed as %T/C.; type: functional, Mus musculus
[32] = In vivo activity against murine M5076 tumor system at the dose of mg/kg, activity expressed as %T/C.; type: functional, Mus musculus
[33] = test system: P388; test: In vivo activity against P388 Lymphocytic Leukemia in CD2F1 mice at the dose of 100 mg/kg, activity expressed as TDS; 6/6; type: functional, Mus musculus; how it was run: as §2
[34] = In vivo body weight difference was determined in murine M5076 tumor system at the dose of 45 mg/kg; type: functional, Mus musculus
[35] = test system: L1210; test: In vivo body weight difference was determined in murine L1210 tumor system at the dose of 50 mg/kg; type: functional, Mus musculus
[36] = test system: P388; test: In vivo activity against P388 Lymphocytic Leukemia in CD2F1 mice at the dose of 25 mg/kg, activity expressed as KE; type: functional, Mus musculus
[37] = test system: P388; test: In vivo body weight difference was determined against P388 Lymphocytic Leukemia in CD2F1 mice at the dose of 12.5 mg/kg; type: functional, Mus musculus
[38] = test system: P388; test: In vivo body weight difference was determined against P388 Lymphocytic Leukemia in CD2F1 mice at the dose of 100 mg/kg; type: functional, Mus musculus
[39] = test system: P388; test: In vivo body weight difference was determined against P388 Lymphocytic Leukemia in CD2F1 mice at the dose of 200 mg/kg; type: functional, Mus musculus
[40] = test system: P388; test: In vivo activity against P388 Lymphocytic Leukemia in CD2F1 mice at the dose of 12.5 mg/kg, activity expressed as KE; type: functional, Mus musculus
[41] = test system: P388; test: In vivo activity against P388 Lymphocytic Leukemia in CD2F1 mice at the dose of 50 mg/kg, activity expressed as % T/C; type: functional, Mus musculus; how it was run: as §2
[42] = test system: P388; test: In vivo activity against P388 Lymphocytic Leukemia in CD2F1 mice at the dose of 12.5 mg/kg, activity expressed as TDS; 6/6; type: functional, Mus musculus; how it was run: as §2
[43] = test system: MX1; test: In vivo body weight difference was determined in murine MX-1 tumor system at the dose of 90 mg/kg; type: functional, Mus musculus
[44] = test system: P388; test: In vivo activity against P388 Lymphocytic Leukemia in CD2F1 mice at the dose of 100 mg/kg, activity expressed as KE; type: functional, Mus musculus
[45] = test system: P388; test: In vivo body weight difference was determined against P388 Lymphocytic Leukemia in CD2F1 mice at the dose of 50 mg/kg; type: functional, Mus musculus
[46] = test system: MX1; test: In vivo activity against murine MX-1 tumor system at the dose of 90mg/kg, activity expressed as %T/C.; type: functional, Mus musculus
[47] = test system: P388; test: In vivo activity against P388 Lymphocytic Leukemia in CD2F1 mice at the dose of 50 mg/kg, activity expressed as KE; type: functional, Mus musculus
[48] = test system: L1210; test: In vivo activity against murine L1210 tumor system at the dose of 100 mg/kg, activity expressed as TDS; 0/6; type: functional, Mus musculus; how it was run: as §3
[49] = test system: L1210; test: In vivo activity against murine L1210 tumor system at the dose of 50 mg/kg, activity expressed as %T/C.; type: functional, Mus musculus; how it was run: as §3
[50] = In vivo activity against murine M5076 tumor system at the dose of 180 mg/kg, activity expressed as TDS; 3/10; type: functional, Mus musculus
How it was run: (§4)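 M5076: ascitic fluid with ca. 10^6 cells inoculated ip into CD2F1 mice. Dosing started 24 h after inoculation and was then given every 4 days for four doses in total, from solutions or suspensions made fresh each day. Toxicity day survivors were scored on day 5. Body weight difference is day 14 minus day 1. %T/C is based on median survival time versus controls.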

[51] = test system: L1210; test: In vivo activity against murine L1210 tumor system at the dose of 25 mg/kg, activity expressed as KE; type: functional, Mus musculus; how it was run: as §3
[52] = In vivo activity against murine M5076 tumor system at the dose of 45 mg/kg, activity expressed as KE; type: functional, Mus musculus; how it was run: as §4
[53] = Hydrolysis at 25 degree C in 0.05 M phosphate buffer (pH 7.4); the rate was too fast to measure these conditions.; type: ADME; how it was run: as §1

Structure (SMILES): CC(C)NC(=O)OCc1c(COC(=O)NC(C)C)c(-c2ccc(Cl)[n+](C)c2)n2c1CCC2.[I-]
- TDS [3]: 0
- T/C [4]: 98%
- TDS [5]: 4
- TDS [6]: 4
- T/C [7]: 109%
- BWD [8]: 0.1 g
- T/C [9]: 102%
- BWD [10]: -1.1 g
- TDS [11]: 4
- BWD [12]: -0.4 g

Structure (SMILES): CC(C)NC(=O)OCc1c(COC(=O)NC(C)C)c(-c2ccc(F)[n+](C)c2)n2c1CCC2.[I-]
- TDS [13]: 6
- KE [14]: -1.4
- TDS [15]: 6
- T/C [16]: 119%
- TDS [17]: 0
- TDS [18]: 2
- TDS [19]: 6
- BWD [20]: -0.7 g
- BWD [21]: -0.1 g
- TDS [22]: 0
- T/C [23]: 158%
- BWD [24]: -1.8 g
- TDS [25]: 10
- TDS [26]: 6
- BWD [27]: -1.4 g
- KE [28]: -2.03
- TDS [29]: 10
- T/C [7]: 137%
- TDS [30]: 6
- T/C [31]: 125%
- T/C [32]: 115%
- TDS [33]: 6
- BWD [34]: -0.5 g
- BWD [35]: -0.7 g
- KE [36]: 0.06
- BWD [37]: 1.2 g
- BWD [38]: 0.1 g
- BWD [39]: -0.1 g
- KE [40]: -1.42
- T/C [41]: 141%
- TDS [42]: 6
- BWD [43]: 0.5 g
- KE [44]: 1.54
- T/C [9]: 112%
- BWD [45]: 0.6 g
- T/C [46]: 18%
- KE [47]: 0.32
- TDS [48]: 0
- T/C [49]: 123%
- TDS [50]: 3
- KE [51]: -2.09
- KE [52]: -1.79

Structure (SMILES): CCOC(=O)c1cc(Cl)[n+](C)c(Cl)c1.CS(=O)(=O)[O-]
- K obs [1]: 6.84 h⁻¹
- half-life [2]: 2.1 h

Further lines, results first:

- K obs [1]: 0.055 h⁻¹
- half-life [2]: 12.6 h
Structure (SMILES): Cc1cc(Cl)c(Cl)[n+](C)c1.O=S(=O)([O-])C(F)(F)F

- K obs [53]: Rate too fast
Structure (SMILES): CCOC(=O)c1cc[n+](C)c(F)c1.O=S(=O)([O-])C(F)(F)F

- K obs [1]: 0.0425 h⁻¹
- half-life [2]: 269 h
Structure (SMILES): Cc1ccc(Cl)[n+](C)c1.O=S(=O)([O-])C(F)(F)F
